Results: ChEMBL document CHEMBL1142284, “Identification of N-(quinolin-8-yl)benzenesulfonamides as agents capable of down-regulating NFkappaB activity within two separate high-throughput screens of NFkappaB activation” (Bioorg Med Chem Lett, 2008)
Activity calls are given as the source filed them. No cut-off for these calls is given here. Peptide text beside a SMILES is read from it. * marks the point of attachment. Cbz = O=C(OCc1ccccc1)*

Key:
[1] = molecular target: Transcription factor p65 (Homo sapiens) (UniProt Q04206); assay: Inhibition of TNF-alpha-stimulated human NF-kappaB p65 RelA subunit nuclear translocation in HUVEC relative to control; type: cell-based
Chain of Transcription factor p65 (Homo sapiens) (Q04206 whole entry): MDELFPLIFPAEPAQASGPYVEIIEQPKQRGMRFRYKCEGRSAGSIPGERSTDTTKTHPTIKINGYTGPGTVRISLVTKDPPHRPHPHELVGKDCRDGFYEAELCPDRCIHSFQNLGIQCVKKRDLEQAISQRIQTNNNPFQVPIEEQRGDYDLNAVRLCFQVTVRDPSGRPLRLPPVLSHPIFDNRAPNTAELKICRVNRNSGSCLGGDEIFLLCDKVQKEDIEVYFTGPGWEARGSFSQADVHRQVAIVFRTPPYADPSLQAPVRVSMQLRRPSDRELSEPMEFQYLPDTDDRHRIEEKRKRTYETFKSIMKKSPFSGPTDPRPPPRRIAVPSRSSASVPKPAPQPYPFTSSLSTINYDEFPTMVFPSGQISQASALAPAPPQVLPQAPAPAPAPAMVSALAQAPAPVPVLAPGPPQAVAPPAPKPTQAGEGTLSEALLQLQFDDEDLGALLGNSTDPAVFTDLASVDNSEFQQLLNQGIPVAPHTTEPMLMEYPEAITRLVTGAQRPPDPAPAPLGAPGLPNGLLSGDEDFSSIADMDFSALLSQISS
How it was run: (§1)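 HUVEC (fewer than 8 passages) were seeded at 3,000 cells/well. Compounds were added in 8-point series, either from 10 µM final in media with 0.33% DMSO diluted 1:3, or from 8 µM diluted 1:2. After 3.5 h with compound, cells were stimulated with […] for 30 min. Cells were then fixed, permeabilized, stained with Hoechst and with anti-p65 plus an Alexa 647 secondary, and imaged automatically. IC50 is from curve fitting of one experiment run in triplicate, with BAY 11-7082 as the positive control.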

[2] = (§2) Inhibition of TNFalpha stimulated human NF-kappaB-mediated beta lactamase gene expression in HUVEC; type: cell-based
[3] = molecular target: T1, NF-kappa-B inhibitor alpha (Homo sapiens) (UniProt P25963); assay: Induction of human IkappaBalpha stabilization in OCI-Ly3 cells by green light emiting IkappaBalpha-fused luciferase reporter gene assay relative to control; type: cell-based
T1 sequence (whole entry): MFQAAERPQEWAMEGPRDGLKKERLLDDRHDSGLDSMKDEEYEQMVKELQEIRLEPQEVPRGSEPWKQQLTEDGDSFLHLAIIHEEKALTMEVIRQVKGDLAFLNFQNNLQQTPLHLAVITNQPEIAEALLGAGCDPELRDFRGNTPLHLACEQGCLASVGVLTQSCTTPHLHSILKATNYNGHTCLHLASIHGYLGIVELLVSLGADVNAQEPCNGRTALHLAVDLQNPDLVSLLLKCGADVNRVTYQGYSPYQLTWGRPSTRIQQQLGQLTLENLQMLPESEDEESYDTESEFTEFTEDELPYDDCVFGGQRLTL
How it was run: (§3)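 The IκBα-CBG68 fusion (green luminescence) and the CBR control reporter (red) were induced with doxycycline. The read-out was green luminescence, and EC50 is given with % efficacy relative to the MG-132 positive control. Each experiment was a concentration titration run in duplicate with concentration-response curve fitting, and values are averages of two to three experiments.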

OCI-Ly3 = assay: (§4) Cytotoxicity against NF-kappaB overexpressing human OCI-Ly3 cells after 4 hrs; type: functional, cell-based
[4] = molecular target: Transcription factor p65 (Homo sapiens) (UniProt Q04206); assay: Inhibition of TNF-alpha-stimulated human NF-kappaB p65 RelA subunit nuclear translocation in HUVEC; how it was run: as §1
[5] = as §4; type: functional, cell-based; conditions: OCI-Ly3, 4 h
HUVEC [6] = assay: Inhibition of human E3 ubiquitin ligase-mediated IkappaBalpha ubiquitination in HUVEC; type: cell-based
HUVEC [7] = assay: as §2; type: cell-based
[8] = molecular target: T1, NF-kappa-B inhibitor alpha (Homo sapiens); assay: Induction of human IkappaBalpha stabilization in OCI-Ly3 cells assessed as ratio of green light emiting IkappaBalpha-fused luciferase expression to red light emiting native luciferase expression; type: cell-based
How it was run: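 Dual-luciferase IκBα stabilization assay: doxycycline induces both an IκBα-CBG68 fusion (green luminescence) and a CBR control (red luminescence), and the red signal normalizes for nonspecific effects. EC50 comes from the green/red luminescence ratio. Each experiment was a concentration titration run in duplicate with concentration-response curve fitting, and values are averages of two to three experiments.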

[9] = molecular target: T1, NF-kappa-B inhibitor alpha (Homo sapiens); assay: Induction of human IkappaBalpha stabilization in OCI-Ly3 cells by green light emiting IkappaBalpha-fused luciferase reporter gene assay; type: cell-based; how it was run: as §3

SMILES	Efficacy [1] [%]	IC50 [2] [µM]	Efficacy [3] [%]	Activity [4]	Activity (HUVEC [6])	Activity (HUVEC [7])	Activity [8]	Activity [9]	Activity (OCI-Ly3)	IC50 [5] [µM]
Cc1ccc(S(=O)(=O)/C=C/C#N)cc1	> 90									
O=S1(=O)Nc2c(ccc3cccnc23)-c2cc(F)ccc21	> 90	1.8	122						inactive	
COc1cc(NS(=O)(=O)c2ccc(C)cc2[N+](=O)[O-])c2ncccc2c1	> 90	4	60							> 57
O=[N+]([O-])c1ccccc1S(=O)(=O)Nc1cccc2cccnc12	> 90	10	620						inactive	
[O-][S+](c1ccccc1)c1ccc2nnnn2n1 (configuration not stated)					Active					
O=S(=O)(Nc1cccc2cccnc12)c1ccccc1	> 90	8	350						inactive	
Cc1cnc2c3c(ccc2c1)-c1ccccc1S(=O)(=O)N3		8.1	32						inactive	
O=S(=O)(Nc1cccc2cccnc12)c1ccc(Br)s1	> 90	3.4	170						inactive	
COc1cc2ccc(C)nc2c2c1-c1cc(C)ccc1S(=O)(=O)N2	> 90	1.1	300							> 57
Cc1ccc2cccc(NS(=O)(=O)c3ccccc3[N+](=O)[O-])c2n1	> 90	6	200						inactive	
Cc1ccc2cccc(NS(=O)(=O)c3cc([N+](=O)[O-])ccc3C)c2n1		> 57		inactive					inactive	
O=S(=O)(Nc1cccc2cccnc12)c1cccs1	> 90	7	250						inactive	
Cc1ccc(S(=O)(=O)Nc2cccc3cccnc23)c([N+](=O)[O-])c1	> 90	6	275							> 57
Cc1ccc2cccc(NS(=O)(=O)c3ccc(Br)s3)c2n1	75	5	22							> 57
COc1ccc2c(c1)-c1ccc3cccnc3c1NS2(=O)=O	> 90	1.3	20						inactive	
O=[N+]([O-])c1cc(C(F)(F)F)ccc1S(=O)(=O)Nc1cccc2cccnc12	> 90	1.3	200							> 57
O=S1(=O)Nc2c(ccc3cccnc23)-c2cc(O)ccc21				inactive						
COc1cc(NS(=O)(=O)c2ccc(C)cc2[N+](=O)[O-])c2nc(C)ccc2c1				inactive		inactive				> 57
COc1cc(NS(=O)(=O)c2ccc(C)cc2)c2nc(C)ccc2c1	> 90	> 57	150							> 57
Cc1ccc2ccc3c(c2n1)NS(=O)(=O)c1ccc(C(F)(F)F)cc1-3	> 90	3.6	700						inactive	
Cc1ccc2ccc3c(c2n1)NS(=O)(=O)c1ccc(O)cc1-3	> 90	6.7	120							> 57
COc1cnc2c3c(ccc2c1)-c1ccccc1S(=O)(=O)N3	> 90									
O=S1(=O)Nc2c(ccc3cccnc23)-c2cc(C(F)(F)F)ccc21	> 90	1.2	32						inactive	

Second part, led by results:

Efficacy [1] [%]	IC50 [2] [µM]	Efficacy [3] [%]	Activity [4]	Activity (HUVEC [6])	Activity (HUVEC [7])	Activity [8]	Activity [9]	SMILES	Activity (OCI-Ly3)	IC50 [5] [µM]
	> 57	23	inactive					COc1cc(NS(=O)(=O)c2ccc(C)cc2N)c2nc(C)ccc2c1	inactive	
> 90	5	560						O=[N+]([O-])c1ccc(S(=O)(=O)Nc2cccc3cccnc23)cc1	inactive	
> 90	13	50						Cc1ccc2cccc(NS(=O)(=O)c3ccc(C(F)(F)F)cc3[N+](=O)[O-])c2n1		> 57
	0.6	100						CC(C)C[C@@H](C=O)NC(=O)[C@H](CC(C)C)NC(=O)[C@H](CC(C)C)NC(=O)OCc1ccccc1 [MG-132] (Cbz-Leu-Leu-Leu-aldehyde)		> 10
> 90	1.9	66						O=S1(=O)Nc2c(ccc3cccnc23)-c2cc(Cl)ccc21	inactive	
> 90	3.2	200						COc1ccc2c(c1)-c1ccc3ccc(C)nc3c1NS2(=O)=O		> 57
78								COc1ccc(S(=O)(=O)Nc2cccc3ccc(C)nc23)c([N+](=O)[O-])c1		
> 90	5.5	250						Cc1ccc2cccc(NS(=O)(=O)c3ccccc3N)c2n1	inactive	
> 90	1	190						O=S(=O)(Nc1cccc2cccnc12)c1ccc(Cl)s1		> 57
> 90	1.8	18						Cc1ccc([N+](=O)[O-])cc1S(=O)(=O)Nc1cccc2cccnc12		> 57
> 90	13.5	300						Nc1ccccc1S(=O)(=O)Nc1cccc2cccnc12		> 57
> 90	2	90						COc1cc(NS(=O)(=O)c2ccc(C)cc2N)c2ncccc2c1		> 57
> 90	1.3	60						Cc1ccc2cccc(NS(=O)(=O)c3ccc(Cl)s3)c2n1		> 10
> 90	2	34						COc1cc2cccnc2c2c1-c1cc(C)ccc1S(=O)(=O)N2	inactive	
> 90	3.4	120		inactive				O=S1(=O)Nc2c(ccc3cccnc23)-c2ccccc21	inactive	
	2		inactive			inactive	inactive	COc1cccc2nc(-c3cccs3)nc(NN3C(=O)C=C(C)C3=O)c12 [AS-602868]	inactive	
> 90	1	110						Cc1ccc2cccc(NS(=O)(=O)c3cccc([N+](=O)[O-])c3)c2n1		> 57
> 90	0.8	60						Cc1ccc2c(c1)-c1ccc3cccnc3c1NS2(=O)=O		> 57
